Data: publication PMC2868107 (Biochemistry, 2010)
Where two headings read alike, the source gives them in different places. Where a SMILES comes first, the peptide text is derived from it. Where no end group is shown, it is not given here.

Columns and labels:
neuropilin-2 = biological target: T1, neuropilin-2 (Homo sapiens, UniProt O60462); test: Sedimentation velocity analytical ultracentrifugation with neuropilin-2; format: binding
T1 sequence (O60462 276-595 limits assumed): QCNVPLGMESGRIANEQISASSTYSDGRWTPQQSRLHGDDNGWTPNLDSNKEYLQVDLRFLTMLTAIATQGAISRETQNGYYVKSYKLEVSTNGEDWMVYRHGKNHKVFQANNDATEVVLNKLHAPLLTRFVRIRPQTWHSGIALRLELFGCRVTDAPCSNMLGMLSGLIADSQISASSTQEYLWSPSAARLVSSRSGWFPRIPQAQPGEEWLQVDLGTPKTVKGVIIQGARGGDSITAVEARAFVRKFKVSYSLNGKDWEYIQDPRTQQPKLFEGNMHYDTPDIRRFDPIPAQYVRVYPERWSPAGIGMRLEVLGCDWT
Procedure, shortened: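 Sedimentation velocity was run at 4°C and 40,000 rpm in 10 mM Tris pH 7.5, 150 mM NaCl, 1 mM sodium azide. Human neuropilin-2 b1b2 was held at 8 μM. The oxidised dimeric C-terminal Sema3F peptide was added at 2.5X molar excess. Absorbance was read at 280 nm. Sedimentation coefficient distributions (0.1–6 s) were fit to numerical Lamm equation solutions, using calculated buffer density, viscosity and partial specific volumes.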

[1] = biological target: Neuropilin-1 (Homo sapiens) (UniProt O14786); test: SPR; conditions: cited from earlier work
Sequence of Neuropilin-1 (Homo sapiens) (O14786 22-923): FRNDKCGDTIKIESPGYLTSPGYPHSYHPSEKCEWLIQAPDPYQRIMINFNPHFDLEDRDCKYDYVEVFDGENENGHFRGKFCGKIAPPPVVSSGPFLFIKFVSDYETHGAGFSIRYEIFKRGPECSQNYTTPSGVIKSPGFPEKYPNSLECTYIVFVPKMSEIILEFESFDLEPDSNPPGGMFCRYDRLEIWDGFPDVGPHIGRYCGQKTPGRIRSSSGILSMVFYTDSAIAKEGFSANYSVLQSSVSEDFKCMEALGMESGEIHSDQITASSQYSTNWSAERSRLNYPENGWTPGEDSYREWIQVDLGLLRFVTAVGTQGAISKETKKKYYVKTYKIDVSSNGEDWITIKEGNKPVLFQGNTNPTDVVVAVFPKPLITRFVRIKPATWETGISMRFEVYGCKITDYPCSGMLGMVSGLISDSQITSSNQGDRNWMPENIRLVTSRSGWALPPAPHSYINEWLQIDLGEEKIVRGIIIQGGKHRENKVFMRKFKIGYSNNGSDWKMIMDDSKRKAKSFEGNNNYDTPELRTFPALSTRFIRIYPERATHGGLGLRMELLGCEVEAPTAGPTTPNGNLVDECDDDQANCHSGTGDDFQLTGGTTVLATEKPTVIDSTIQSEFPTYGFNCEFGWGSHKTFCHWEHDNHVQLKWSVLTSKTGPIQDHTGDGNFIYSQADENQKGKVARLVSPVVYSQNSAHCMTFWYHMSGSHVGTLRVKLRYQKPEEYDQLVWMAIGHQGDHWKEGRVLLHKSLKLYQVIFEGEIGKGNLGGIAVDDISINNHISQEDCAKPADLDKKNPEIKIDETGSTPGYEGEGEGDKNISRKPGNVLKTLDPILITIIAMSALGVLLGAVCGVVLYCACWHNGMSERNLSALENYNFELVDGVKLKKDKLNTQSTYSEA

neuropilin-1 [2] = biological target: T2, neuropilin-1 (Homo sapiens, UniProt O14786); format: binding
T2 sequence (O14786 273-586 limits assumed): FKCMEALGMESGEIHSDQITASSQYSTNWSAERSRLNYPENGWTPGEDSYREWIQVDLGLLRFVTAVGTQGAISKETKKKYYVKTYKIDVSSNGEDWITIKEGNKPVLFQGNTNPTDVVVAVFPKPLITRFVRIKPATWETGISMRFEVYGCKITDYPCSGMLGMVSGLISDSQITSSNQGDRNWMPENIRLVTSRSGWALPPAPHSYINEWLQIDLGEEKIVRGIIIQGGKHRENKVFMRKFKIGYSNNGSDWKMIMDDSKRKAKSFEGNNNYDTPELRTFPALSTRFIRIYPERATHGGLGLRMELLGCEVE

axon = conditions: cited from earlier work
neuropilin-1 [3] = conditions: cited from earlier work
[4] = biological target: T3, core ligand binding region (b1b2) of human neuropilin-2 (human, UniProt O60462 277-592); test: AUC
T3 sequence (looked up): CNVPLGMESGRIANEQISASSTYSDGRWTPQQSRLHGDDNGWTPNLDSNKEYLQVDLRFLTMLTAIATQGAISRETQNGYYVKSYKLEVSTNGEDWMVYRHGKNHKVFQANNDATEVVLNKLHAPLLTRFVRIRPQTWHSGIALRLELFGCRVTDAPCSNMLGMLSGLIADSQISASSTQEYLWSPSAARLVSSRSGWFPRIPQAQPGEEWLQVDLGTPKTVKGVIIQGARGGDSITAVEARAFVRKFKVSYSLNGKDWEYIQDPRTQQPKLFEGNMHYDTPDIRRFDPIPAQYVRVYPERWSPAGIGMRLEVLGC

[5] = biological target: core ligand binding region (b1b2) of human neuropilin-1 (human) (UniProt O14786); test: plate-based inhibition assay
Sequence of core ligand binding region (b1b2) of human neuropilin-1 (human) (O14786 22-923): as the sequence (O14786 22-923) above

[6] = biological target: core ligand binding region (b1b2) of human neuropilin-1 (human) (UniProt O14786); test: plate-based inhibition assay; remark: listed apart in the source
furin = test: Furin processing of Sema3F C-terminus; format: cell-based; conditions: C-terminal Hgh fusion, western blot
Procedure, shortened: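 The C-terminal neuropilin-binding region of human Sema3F (residues 605-785) was fused to human growth hormone. Cells were kept in α-MEM with 5% FBS, moved at 80% confluence to serum-free Hybridoma-SFM, and PEI-transfected with 1 μg DNA/mL at a 3:1 PEI:DNA ratio. Hosts were CHO, furin-deficient FD11, furin-overexpressing CHO, and COS-7 with or without furin inhibitors. Media were western-blotted with anti-Hgh polyclonal (1:10,000) and HRP anti-rabbit (1:20,000) antibodies, then chemiluminescence.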

In the case of “GLIHQYCQGYWRHVPPSPREAPGAPRSPEPDQKKPRNRRHHPPDT (disulfide (positions not given here)) [C-Sema]”, the “% of species, peak a” value (neuropilin-2; neuropilin-2 8 μM + C-Sema 2.5X molar excess, free C-Sema) is reported as 32%, the “c(M), peak a” value (neuropilin-2; neuropilin-2 8 μM + C-Sema 2.5X molar excess, free C-Sema (expected 10.7 kDa)) is reported as 11.1 ± 0.6 kDa and the “% of species, peak c” value (neuropilin-2; neuropilin-2 8 μM + C-Sema 2.5X molar excess, neuropilin-2 dimer) is reported as 4%. For the same molecule, the “% of species, peak b” value (neuropilin-2; neuropilin-2 8 μM + C-Sema 2.5X molar excess, neuropilin-2 monomer) was 58% and the “interaction with neuropilin-2 by sedimentation velocity” value (neuropilin-2; neuropilin-2 8 μM, peptide 2.5X molar excess) was “no significant interaction with neuropilin-2”.

For VEGF (from UniProt P15692), the Kd [1] is given as 2000 nM.

For `CC(C)C[C@H](NC(=O)[C@H](Cc1c[nH]c2ccccc12)NC(=O)[C@@H](NC(=O)[C@H](C)N)[C@@H](C)O)C(=O)N1CCC[C@H]1C(=O)N1CCC[C@H]1C(=O)N[C@@H](CCCNC(=N)N)C(=O)O` [ATWLPPR] (H-ATWLPPR-OH), the IC50 (neuropilin-1 [2]) was 10500 ± 2000 nM.

For VEGF, the “effect on semaphorin mediated growth cone collapse” value (axon) is given as “directly antagonize semaphorin mediated growth cone collapse” and the “increase in apparent affinity of VEGF with four fold higher neuropilin density” value (neuropilin-1 [3]) is given as “twenty”.

B1: Neuropilin-2: core ligand binding region (b1b2) of human neuropilin-2 (protein)
chain: CNVPLGMESGRIANEQISASSTYSDGRWTPQQSRLHGDDNGWTPNLDSNKEYLQVDLRFLTMLTAIATQGAISRETQNGYYVKSYKLEVSTNGEDWMVYRHGKNHKVFQANNDATEVVLNKLHAPLLTRFVRIRPQTWHSGIALRLELFGCRVTDAPCSNMLGMLSGLIADSQISASSTQEYLWSPSAARLVSSRSGWFPRIPQAQPGEEWLQVDLGTPKTVKGVIIQGARGGDSITAVEARAFVRKFKVSYSLNGKDWEYIQDPRTQQPKLFEGNMHYDTPDIRRFDPIPAQYVRVYPERWSPAGIGMRLEVLGC
In the case of B1, the “% of species, peak b” value (neuropilin-2; neuropilin-2 alone, 8 μM, dimer) is reported as 3%, the “c(M), peak b” value (neuropilin-2; neuropilin-2 alone, 8 μM, dimer (expected 76.8 kDa)) is reported as 74.3 ± 3.0 kDa and the “s20,w, peak b” value (neuropilin-2; neuropilin-2 alone, 8 μM, dimer, 4°C, 10 mM Tris pH 7.5, 150 mM NaCl) is reported as 4.73 S. For the same molecule, the “% of species, peak a” value (neuropilin-2; neuropilin-2 alone, 8 μM, monomer) was 97%, the “c(M), peak a” value (neuropilin-2; neuropilin-2 alone, 8 μM, monomer (expected 38.4 kDa)) was 37.9 ± 1.9 kDa and the “c(M), peak a” value (neuropilin-2; neuropilin-2 alone, 8 μM, monomer (expected 38.4 kDa), listed as neuropilin-2) was 37.9 kDa. For the same molecule, the “s20,w, peak a” value (neuropilin-2; neuropilin-2 alone, 8 μM, monomer, 4°C, 10 mM Tris pH 7.5, 150 mM NaCl) was 3.03 S.

B2: C-furSema, disulfide linked dimeric peptide of 40 residues corresponding to the furin cleaved species of Sema3F (peptide)
peptide: GLIHQYCQGYWRHVPPSPREAPGAPRSPEPQDQKKPRNRR
modifications: also: disulfide-linked dimer (interchain disulfide)
In the case of B2, the “stoichiometry N” value [4] is reported as 1 neuropilin-2:C-furSema, the IC50 [5] is reported as 46 nM and the IC50 [6] is reported as 45 nM.

B3: Sema3F (Ig-basic): C-terminal neuropilin binding region of human Sema3F (residues 605-785) with C-terminal human growth hormone fusion (protein)
chain: ANKNAVESVQYGVAGSAAFLECQPRSPQATVKWLFQRDPGDRRREIRAEDRFLRTEQGLLLRALQLSDRGLYSCTATENNFKHVVTRVQLHVLGRDAVHAALFPPLSMSAPPPPGAGPPTPPYQELAQLLAQPEVGLIHQYCQGYWRHVPPSPREAPGAPRSPEPQDQKKPRNRR
modifications: left off: Human Growth Hormone (Hgh), N-terminal, kept
With B3 the “processing state of Sema3F” value (furin; CHO cells overexpressing furin) was “only the processed form”, the “processing state of Sema3F” value (furin; COS-7 cells, no furin inhibitor) was “nearly completely processed” and the “proteolytic processing of Sema3F (fraction processed)” value (furin; Cos7 cells, no furin inhibitor) was over 95%. For the same molecule, the “processing state of Sema3F” value (furin; FD11 CHO cells lacking furin activity) was “solely the unprocessed form” and the “processing state of Sema3F” value (furin; wild-type CHO cells) was “a mixture of processed and unprocessed forms”.
